# Measured values from different studies.
# Lines come from different studies, so protocols differ.
# Target: Serine/threonine-protein kinase TAO3 (TAOK3, Homo sapiens, UniProt Q9H2K8)
# One construct used (Q9H2K8 1-898): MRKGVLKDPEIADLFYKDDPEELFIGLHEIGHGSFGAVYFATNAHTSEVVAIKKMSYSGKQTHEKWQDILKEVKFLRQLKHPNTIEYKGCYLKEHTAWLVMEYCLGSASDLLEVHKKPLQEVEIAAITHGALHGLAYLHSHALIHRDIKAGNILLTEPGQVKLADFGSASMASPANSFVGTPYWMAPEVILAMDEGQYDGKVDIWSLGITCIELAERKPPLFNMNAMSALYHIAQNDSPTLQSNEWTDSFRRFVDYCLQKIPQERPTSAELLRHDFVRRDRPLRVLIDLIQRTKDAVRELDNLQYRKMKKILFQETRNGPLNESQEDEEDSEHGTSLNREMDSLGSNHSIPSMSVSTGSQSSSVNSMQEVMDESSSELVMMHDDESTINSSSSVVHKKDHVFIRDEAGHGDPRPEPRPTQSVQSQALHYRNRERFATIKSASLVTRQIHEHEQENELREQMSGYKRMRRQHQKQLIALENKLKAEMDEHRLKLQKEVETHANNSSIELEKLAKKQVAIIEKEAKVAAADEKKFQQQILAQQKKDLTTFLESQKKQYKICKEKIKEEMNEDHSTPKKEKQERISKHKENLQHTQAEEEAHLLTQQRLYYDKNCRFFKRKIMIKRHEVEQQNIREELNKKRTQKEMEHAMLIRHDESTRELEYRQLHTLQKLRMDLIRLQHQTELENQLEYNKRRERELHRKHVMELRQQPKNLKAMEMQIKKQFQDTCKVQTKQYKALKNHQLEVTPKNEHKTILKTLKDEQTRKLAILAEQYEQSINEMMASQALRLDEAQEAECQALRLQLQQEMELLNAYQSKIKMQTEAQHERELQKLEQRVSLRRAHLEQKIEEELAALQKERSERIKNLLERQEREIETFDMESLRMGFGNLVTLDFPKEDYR
SMILES,test,conditions,remaining binding [%]
Nc1ncc2c(n1)-c1c([nH]c3ccc(C#CC4CC4)cc13)CCCC2,"binding, competition with immobilised ligand",1 µM,89
C[C@H](c1ccnc(Nc2nc3ccc(-c4cc(N(C)C)ncn4)cc3[nH]2)c1)N1CCN(C(=O)CC(F)(F)F)CC1,"cell-free assay, competition with immobilised ligand",0.1 µM,41
O=C(Nc1c[nH]nc1C(=O)NC1CCNCC1)c1cc(F)cc(F)c1,"binding, competition with immobilised ligand",1 µM,70
O=C(c1ccc(Nc2ncc(Cl)c(-c3ccc(Cl)s3)n2)cc1)N1CCC(N2CCCC2)CC1,"binding, competition with immobilised ligand",1 µM,49
CN(CCCC(F)(F)F)c1nccc(-c2cnn3ncccc23)n1,binding,1 µM,61
c1cncc(-c2cccc(Nc3nccc(NC4CCCCC4)n3)c2)c1,"binding, competition with immobilised ligand",10 µM,98
CN(C)c1ncc(F)c(-c2cnn3ncccc23)n1,binding,1 µM,78
O=C(NCCCN1CCOCC1)c1ccc(Nc2ncc(Cl)c(-c3ccc(Cl)s3)n2)cc1,"binding, competition with immobilised ligand",1 µM,49
CN(c1nccc(-c2cnn3ncccc23)n1)C1CC1,binding,1 µM,54
Cc1cc(NC(=O)c2cccc(S(F)(F)(F)(F)F)c2)cc(-n2ccn3nc(-c4cccnc4)cc23)c1,"cell-free assay, competition with immobilised ligand",1 µM,100
FC(F)(F)Oc1cccc(-c2cnc3ccc(-c4ccncc4)nn23)c1,"binding, competition with immobilised ligand",5 µM,72
Nc1cnc(N2CCc3cc(S(=O)(=O)Nc4c(F)cc(Cl)cc4F)cc(N4CCCC4=O)c32)nc1,"cell-free assay, competition with immobilised ligand",1 µM,70
c1cnn2ncc(-c3ccnc(N4CCC45COC5)n3)c2c1,binding,1 µM,73
Cn1nc(C(F)(F)F)cc1-c1cnc(N2CCc3cc(S(=O)(=O)Nc4c(F)cc(Cl)cc4F)cc(N4CCCC4=O)c32)nc1,"cell-free assay, competition with immobilised ligand",1 µM,93
C[C@H]1CCN(c2nccc(-c3cnn4ncccc34)n2)C1,binding,1 µM,86
c1ccc(N2CCN(Cc3nc4ccccc4[nH]3)CC2)nc1,"binding, competition with immobilised ligand",1 µM,86
O=C(c1ccc(Nc2ncc(Cl)c(-c3cc4ccccc4s3)n2)cc1)N1CCC(N2CCCC2)CC1,"binding, competition with immobilised ligand",1 µM,68
CNCc1ccccc1-c1csc([C@@H](C)Nc2nc(C)nc3cc(OC)c(OC)cc23)c1,"cell-free assay, competition with immobilised ligand",1 µM,83
CN(C)c1nccc(-c2cnc3ncccn23)n1,binding,1 µM,68
O=C1CCc2cc(Nc3cc(OC4CCOCC4)c([N+](=O)[O-])cc3Cl)ccc2N1,"cell-free assay, competition with immobilised ligand",1 µM,81
N[C@H]1CCN(c2nccc(-c3cnn4ncccc34)n2)C1,binding,1 µM,100
CNC(=O)[C@@H]1CC[C@@H](n2c(-c3ccc4cnccc4c3)nc3ccc(C(=O)NCc4cccc(C(N)=O)c4)cc32)C1,"binding, competition with immobilised ligand",1 µM,93
